Source: ChEMBL document CHEMBL1123619, “Isothiourea derivatives of 6-phenyl-2,3,5,6-tetrahydroimidazo[2,1-b]thiazole with broad-spectrum anthelmintic activity” (J Med Chem, 1987)

Assays:
Mus musculus [1] = test: Nematocidal activity against Nematospiroides dubius induced necropsy in mouse, after oral administration of 100 mg/kg; assay type: functional
Procedure, shortened: (§1)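 Seven-week-old female LACA mice infected orally with 100 N. dubius L3 larvae; single gavage dose given at day 10 of infection, groups of four mice; necropsy 4 days later; percent activity from worm burdens of treated versus untreated groups.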

Ovis aries [2] = test: Toxic activity expressed as the percentage against liver fluke in the sheep at 30 mg/kg peroral administration of dose; assay type: ADME, organism-based; design: dose 30 mg/kg, route oral; settings: in vivo, po
Procedure, shortened: (§2)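 Fasciola hepatica in sheep, controlled test; animals necropsied only when fecal egg count fell; postmortem fluke burdens compared with untreated control sheep (10 controls).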

Ovis aries [3] = test: Antihelmethic activity expressed as the percentage of worms eliminated in the feces in sheep large bowel at peroral dose of 15 mg/kg against Trichuris ovis.; assay type: functional; settings: route oral
Procedure, shortened: (§3)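 Sheep given a single dose, oral or subcutaneous. Total daily feces collected for 4 days after treatment and examined for expelled worms. Necropsy at day 7 after dosing; lungs, liver and gastrointestinal tract removed and remaining worms identified. Activity calculated by comparing worms passed in feces with those remaining at autopsy. Single animals per test unless otherwise indicated.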

[4] = system: Heligmosomoides polygyrus; test: Nematocidal activity against Nematospiroides dubius induced necropsy in mouse, oral administration 200 mg/kg; assay type: functional; procedure, shortened: as §1
Ovis aries [5] = test: Toxic activity expressed as the percentage against liver fluke in the sheep at 300 mg/kg peroral administration of dose; no toxic symptoms observed; assay type: ADME, organism-based; design: dose 300 mg/kg, route oral; settings: in vivo, po
Ovis aries [6] = test: Antihelmethic activity expressed as the percentage of worms eliminated in the feces in sheep small intestine at subcuteneous dose of 30 mg/kg against Bunostomum trigonocephalum.; assay type: functional; procedure, shortened: as §3
Ovis aries [7] = test: Antihelmethic activity expressed as the percentage of worms eliminated in the feces in sheep small intestine at peroral dose of 15 mg/kg against Capillaria species.; assay type: functional; settings: route oral; procedure, shortened: as §3
Ovis aries [8] = test: Antihelmethic activity expressed as the percentage of worms eliminated in the feces in sheep small intestine at peroral dose of 30 mg/kg against Nematodirus species; assay type: functional; settings: route oral; procedure, shortened: as §3
Fasciola hepatica = test: Anthelmintic activity against adult liver fluke (Fasciola hepatica) in sheep following 30 mg/kg p.o.; assay type: functional; settings: route oral
Procedure, shortened: (§4)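 Sheep dosed with a single oral dose. Fecal fluke egg output monitored after treatment. Animals necropsied only if the fecal egg count fell. Postmortem Fasciola hepatica burdens compared with untreated control sheep (mean of 10 controls). Single animals per test unless otherwise indicated, with group size given in parentheses. I denotes no effect on fecal fluke egg output.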

Mus musculus [9] = test: Nematocidal against Nematospiroides dubius in mouse was determined at 100 mg/kg peroral dose of compound; assay type: functional; settings: route oral; procedure, shortened: as §1
Ovis aries [10] = test: Antihelmethic activity expressed as the percentage of worms eliminated in the feces in sheep large bowel at peroral dose of 30 mg/kg against Oesophagostomum columbianum.; assay type: functional; settings: route oral; procedure, shortened: as §3
Ovis aries [11] = test: Antihelmethic activity expressed as the percentage of worms eliminated in the feces in sheep small intestine at subcuteneous dose of 30 mg/kg against Strongyloides papillosus; assay type: functional; procedure, shortened: as §3
Mus musculus [12] = test: Nematocidal activity against Nematospiroides dubius induced necropsy in mouse, after oral administration of 100 mg/kg of the compound; assay type: functional; procedure, shortened: as §1
Ovis aries [13] = test: Anthelmintic activity against adult liver fluke (Fasciola hepatica) in sheep, after peroral administration of 15 mg/kg was determined; assay type: functional; settings: route oral; procedure, shortened: as §4
Ovis aries [14] = test: Antihelmethic activity expressed as the percentage of worms eliminated in the feces in sheep small intestine at peroral dose of 15 mg/kg against Nematodirus species; assay type: functional; settings: route oral; procedure, shortened: as §3
Ovis aries [15] = test: Antihelmethic activity expressed as the percentage of worms eliminated in the feces in sheep small intestine at subcuteneous dose of 30 mg/kg against Trichostrongylus axei; assay type: functional; procedure, shortened: as §3
Ovis aries [16] = test: Antihelmethic activity expressed as the percentage of worms eliminated in the feces in sheep small intestine at peroral dose of 15 mg/kg against Cooperia curticei; assay type: functional; settings: route oral; procedure, shortened: as §3
Ovis aries [17] = test: Antihelmethic activity expressed as the percentage of worms eliminated in the feces in sheep small intestine at peroral dose of 30 mg/kg against Strongyloides papillosus; assay type: functional; settings: route oral; procedure, shortened: as §3
Ovis aries [18] = organism: Ovis aries; test: (§5) Antihelmethic activity expressed as the percentage of worms eliminated in the feces in sheep species.; assay type: functional
Procedure, shortened: (§6)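 Sheep; total daily faeces collected for 4 days after treatment and searched for expelled worms; necropsy 7 days post-dose with lungs, liver and GI tract examined and worms identified; activity from worms passed in faeces versus worms remaining in host at autopsy.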

Ovis aries [19] = test: Antihelmethic activity expressed as the percentage of worms eliminated in the feces in sheep small intestine at peroral dose of 30 mg/kg against Cooperia curticei; assay type: functional; settings: route oral; procedure, shortened: as §3
Ovis aries [20] = test: Antihelmethic activity expressed as the percentage of worms eliminated in the feces in sheep large bowel at peroral dose of 30 mg/kg against Lungworm Dictyocaulus filaria.; assay type: functional; settings: route oral; procedure, shortened: as §3
Ovis aries [21] = test: Antihelmethic activity expressed as the percentage of worms eliminated in the feces in sheep small intestine at peroral dose of 15 mg/kg against Bunostomum trigonocephalum.; assay type: functional; settings: route oral; procedure, shortened: as §3
Mus musculus [22] = test: Nematocidal activity against Nematospiroides dubius induced necropsy in mouse, after oral administration of 50 mg/kg of the compound; assay type: functional; procedure, shortened: as §1
Ovis aries [23] = test: Antihelmethic activity expressed as the percentage of worms eliminated in the feces in sheep small intestine at peroral dose of 30 mg/kg against Bunostomum trigonocephalum.; assay type: functional; settings: route oral; procedure, shortened: as §3
Canis familiaris = test: Antihelmethic activity expressed as the percentage of worms eliminated in the feces in dog toxascaris at peroral dose of 30 mg/kg; worms voided and toxascaris egg count reduced to zero for the duration of the test; assay type: functional, organism-based; design: dose 30 mg/kg; settings: Canis lupus familiaris
Ovis aries [24] = test: Antihelmethic activity expressed as the percentage of worms eliminated in the feces in sheep abomasum at peroral dose of 30 mg/kg against Trichostrongylus axei; assay type: functional; settings: route oral; procedure, shortened: as §3
Ovis aries [25] = test: Antihelmethic activity expressed as the percentage of worms eliminated in the feces in sheep small intestine at peroral dose of 15 mg/kg against Trichostrongylus axei; assay type: functional; settings: route oral; procedure, shortened: as §3
Ovis aries [26] = test: Antihelmethic activity expressed as the percentage of worms eliminated in the feces in sheep large bowel at peroral dose of 30 mg/kg against chabertia ovina.; assay type: functional; settings: route oral; procedure, shortened: as §3
Ovis aries [27] = organism: Ovis aries; test: as §5; assay type: functional; procedure, shortened: as §6; remark: listed apart in the source
Ovis aries [28] = test: Antihelmethic activity expressed as the percentage of worms eliminated in the feces in sheep small intestine at peroral dose of 30 mg/kg against Trichostrongylus axei; assay type: functional; settings: route oral; procedure, shortened: as §3
Ovis aries [29] = test: Antihelmethic activity expressed as the percentage of worms eliminated in the feces in sheep […] at subcuteneous dose of 30 mg/kg against Lungworm Dictyocaulus filaria.; assay type: functional; procedure, shortened: as §3
Ovis aries [30] = test: Antihelmethic activity expressed as the percentage of worms eliminated in the feces in sheep small intestine at subcuteneous dose of 30 mg/kg against Cooperia curticei; assay type: functional; procedure, shortened: as §3
Mus musculus [31] = test: Nematocidal against Nematospiroides dubius in mouse was determined at 50 mg/kg peroral dose of compound; assay type: functional; settings: route oral; procedure, shortened: as §1
Ovis aries [32] = test: Antihelmethic activity expressed as the percentage of worms eliminated in the feces in sheep large bowel at subcuteneous dose of 30 mg/kg against Trichuris ovis.; assay type: functional; procedure, shortened: as §3
Ovis aries [33] = test: Antihelmethic activity expressed as the percentage of worms eliminated in the feces in sheep large bowel at peroral dose of 15 mg/kg against Oesophagostomum columbianum.; assay type: functional; settings: route oral; procedure, shortened: as §3
Ovis aries [34] = test: Toxic activity expressed as the percentage against liver fluke in the sheep at 15 mg/kg peroral administration of dose; assay type: ADME, organism-based; design: dose 15 mg/kg, route oral; settings: in vivo, po; procedure, shortened: as §2
Ovis aries [35] = test: Antihelmethic activity expressed as the percentage of worms eliminated in the feces in sheep large bowel at subcuteneous dose of 30 mg/kg against chabertia ovina.; assay type: functional; procedure, shortened: as §3

Question: For `CS/C(=N\c1cccc(C2CN3CCSC3=N2)c1)Nc1ccc(C#N)cc1` (stereo not drawn), which Reduction (Mus musculus [1]) is on record?
Answer: Its Reduction is 99%.

Question: What about the Activity (Ovis aries [2]) of the same compound?
Answer: The Activity was 97%.

Question: And the Activity (Ovis aries [3])?
Answer: The Activity was 100%.

Question: And the Reduction [4]?
Answer: The Reduction was 100%.

Question: What about the Activity (Ovis aries [5]) of the same compound?
Answer: Its Activity is “no toxic symptoms”.

Question: What about the Activity (Ovis aries [6]) of the same compound?
Answer: Its Activity is 100%.

Question: What about the Activity (Ovis aries [7]) of the same compound?
Answer: The Activity was 0%.

Question: What about the Activity (Ovis aries [8]) of the same compound?
Answer: The Activity was 73%.

Question: And the Activity (Fasciola hepatica)?
Answer: The Activity was 97%.

Question: What about the Activity (Mus musculus [9]) of the same compound?
Answer: The Activity was 100.

Question: And the Activity (Ovis aries [10])?
Answer: The Activity was 93%.

Question: What about the Activity (Ovis aries [11]) of the same compound?
Answer: The Activity was 100%.

Question: What about the Activity (Mus musculus [12]) of the same compound?
Answer: Its Activity is 100%.

Question: What about the Activity (Ovis aries [13]) of the same compound?
Answer: Its Activity is 83%.

Question: What about the Activity (Ovis aries [14]) of the same compound?
Answer: Its Activity is 100%.

Question: And the Activity (Ovis aries [15])?
Answer: Its Activity is 100%.

Question: What about the Activity (Ovis aries [16]) of the same compound?
Answer: The Activity was 99%.

Question: What about the Activity (Ovis aries [17]) of the same compound?
Answer: The Activity was 100%.

Question: What about the Activity (Ovis aries [18]) of the same compound?
Answer: The Activity was 95%.

Question: And the Activity (Ovis aries [19])?
Answer: Its Activity is 100%.

Question: And the Activity (Ovis aries [20])?
Answer: Its Activity is 100%.

Question: And the Activity (Ovis aries [21])?
Answer: The Activity was 100%.

Question: And the Activity (Mus musculus [22])?
Answer: Its Activity is 99%.

Question: What about the Reduction (Mus musculus [22]) of the same compound?
Answer: The Reduction was 74%.

Question: What about the Activity (Ovis aries [23]) of the same compound?
Answer: Its Activity is 100%.

Question: And the Activity (Canis familiaris)?
Answer: The Activity was “no toxic symptoms”.

Question: What about the Activity (Ovis aries [24]) of the same compound?
Answer: Its Activity is 100%.

Question: What about the Activity (Ovis aries [25]) of the same compound?
Answer: The Activity was 100%.

Question: And the Activity (Ovis aries [26])?
Answer: The Activity was 100%.

Question: And the Activity (Ovis aries [27])?
Answer: Its Activity is 100%.

Question: What about the Activity (Ovis aries [28]) of the same compound?
Answer: The Activity was 100%.

Question: And the Activity (Ovis aries [29])?
Answer: The Activity was 100%.

Question: What about the Activity (Ovis aries [30]) of the same compound?
Answer: The Activity was 91%.

Question: What about the Activity (Mus musculus [31]) of the same compound?
Answer: Its Activity is 99.

Question: What about the Activity (Ovis aries [32]) of the same compound?
Answer: The Activity was 100%.

Question: What about the Activity (Ovis aries [33]) of the same compound?
Answer: Its Activity is 100%.

Question: What about the Activity (Ovis aries [34]) of the same compound?
Answer: Its Activity is 83%.

Question: What about the Activity (Ovis aries [35]) of the same compound?
Answer: The Activity was 96%.
